The source of these data is ChEMBL document CHEMBL2407084, “Novel imino sugar α-glucosidase inhibitors as antiviral compounds” (Bioorg Med Chem, 2013).

Calls of active or inactive are those of the source. The calls are words filed in the database; no cut-off is given here.

For data set [1], the system named is Bovine viral diarrhea virus 1. Put plainly: Antiviral activity against Bovine viral diarrhea virus infected in MDBK cells assessed as reduction in viral infectivity at 10 uM treated for 24 hrs followed by compound washout followed by serially diluted compound treatment measured after 24 hrs by fluorescence microscopic analysis. The class given is functional, organism-based. In short, it runs like this:
(§1)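 Supernatant from BVDV-infected MDBK cells (MOI 1, 24 h with compound) was clarified, and fivefold serial dilutions infected naive MDBK cells for 24 h. Cells were fixed in 4% paraformaldehyde, blocked in milk, permeabilised with Triton X-100, and probed with MAb103/105 against NS2/3 then FITC anti-mouse. DAPI counterstain. Foci counted by fluorescence microscopy to give FFU/ml relative to untreated control; three experiments, mean and SD.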

For data set [2], the system named is MDBK. Put plainly: Inhibition of BVDV endoplasmic reticulum alpha-glucosidase 1 infected in MDBK cells assessed as increase in E2 protein glucosylation at 100 uM after 24 hrs by Western blotting analysis. Type of data set: cell-based. Conditions: Bovine viral diarrhea virus 1.
Data set [3] can be described thus: Cytotoxicity against MDBK cells after 72 hrs by MTS assay. Conditions: cattle. The class given is cell-based, Bos taurus. In short, it runs like this: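 MDBK cells (5 10^3/well) were plated for 24 h, then given fresh medium with a range of imino sugar concentrations for 72 h. MTS–phenazine methosulfate (20:1) was added for 1 h and absorbance read at 490 nm. Triplicates. CC50 is the concentration giving A490 at 50% of untreated controls.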

Data set [4] concerns Bovine viral diarrhea virus 1. Put plainly: Antiviral activity against Bovine viral diarrhea virus infected in MDBK cells assessed as reduction in viral infectivity at 50 uM treated for 24 hrs followed by compound washout followed by serially diluted compound treatment measured after 24 hrs by fluorescence microscopic analysis. The class given is functional, organism-based. In short, it runs like this:
as §1

The subject of data set [5] is MDBK. Kind of data set: Inhibition of endoplasmic reticulum alpha-glucosidase 2 in MDBK cells assessed as accumulation of monoglucosylated Man5GlcNAc1 after 24 hrs by NP-HPLC analysis. Conditions: Bos taurus. Type of data set: cell-based. The gist of the method:
(§2)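 Uninfected MDBK cells (1 10^6/well) were grown with a range of imino sugar concentrations for 24 h at 37 °C. Free oligosaccharides were extracted, labelled with 2-anthranilic acid, and purified on amide and ConA-Sepharose columns. They were separated by NP-HPLC. Peak areas of tri-glucosylated (glucosidase I) or mono-glucosylated (glucosidase II) Man5GlcNAc1 were expressed relative to Man4GlcNAc1. Mean and SD.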

In data set [6] the test system is MDBK. Kind of data set: Inhibition of BVDV endoplasmic reticulum alpha-glucosidase 2 infected in MDBK cells assessed as increase in E2 protein glucosylation at 100 uM after 24 hrs by Western blotting analysis. Type of data set: cell-based. Conditions: Bovine viral diarrhea virus 1.
Data set [7] relates to MDBK. Kind of data set: Inhibition of endoplasmic reticulum alpha-glucosidase 1 in MDBK cells assessed as accumulation of triglucosylated Man5GlcNAc1 after 24 hrs by NP-HPLC analysis. The class given is cell-based. Particulars: Bos taurus. In short, it runs like this:
as §2

The test system of data set [8] is Bovine viral diarrhea virus 1. Put plainly: Antiviral activity against Bovine viral diarrhea virus infected in MDBK cells assessed as reduction in viral RNA level at 10 uM after 24 hrs by RT-PCR analysis. Type of data set: functional, organism-based. The gist of the method:
(§3)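 MDBK cells (1.75 10^6/well) infected with BVDV at MOI 1, then incubated with imino sugar for 24 h. Medium was clarified by centrifugation and viral RNA purified, then DNase-treated. SYBR green real-time RT-PCR used primers amplifying a 334-bp NS2 segment, 35 cycles. Copies were calibrated against a standard curve of serially diluted BVDV stock.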

Data set [9] concerns MDBK. Put plainly: Inhibition of endoplasmic reticulum alpha-glucosidase 2 in MDBK cells assessed as accumulation of monoglucosylated Man5GlcNAc1 after 24 hrs by NP-HPLC analysis relative to Man4GlcNAc1 level. Particulars: Bos taurus. The class given is cell-based. The gist of the method:
as §2

Data set [10] deals with MDBK. Kind of data set: Inhibition of endoplasmic reticulum alpha-glucosidase 1 in MDBK cells assessed as accumulation of triglucosylated Man5GlcNAc1 after 24 hrs by NP-HPLC analysis relative to Man4GlcNAc1 level. The class given is cell-based. Conditions: Bos taurus. In short, it runs like this:
as §2

Data set [11] has as its system Bovine viral diarrhea virus 1. Put plainly: Antiviral activity against Bovine viral diarrhea virus infected in MDBK cells assessed as reduction in viral RNA level at 50 uM after 24 hrs by RT-PCR analysis. The class given is functional, organism-based. The gist of the method: as §3

As to `OC[C@@H]1[C@H](O)[C@H](O)[C@@H](O)CN1CCCCn1cc(COCC23CC4CC(CC(C4)C2)C3)nn1`, the result in data set [1] and in data set [4] was Active. For the same compound, the “glucosidase I inhibition (active/not active)” value in the data set with MDBK [2] is “inactive”. The compound also displayed a cytotoxic concentration (CC50) at 72 h in data set [3] of more than 250 µM. Moreover, the inhibition entry in the data set on MDBK [5] and in the data set with MDBK [7] was “inactive” throughout. Also, the “activity call (active / not active)” value in the data set with MDBK [6] is “inactive”.
In the case of `OC[C@@H]1[C@@H](O)[C@H](O)[C@@H](O)CN1CCCCCCCCn1cc(COCC23CC4CC(CC(C4)C2)C3)nn1`, the outcome in data set [1] and in [8] was Active. The 50% cytotoxic concentration (CC50) at 72 h in [3] is 51.7 µM. In the data set with MDBK [5], the Concentration giving inhibition worked out at 10 µM. In addition, the fold change (FC) in the data set on MDBK [9] was found to be 5.4; in the data set on MDBK [10], 2. In addition, the INH with MDBK [7] stood at 25 µM.
As for `OC[C@@H]1[C@@H](O)[C@H](O)[C@@H](O)CN1CCCCCCCCCCn1cc(COCC23CC4CC(CC(C4)C2)C3)nn1`, the result in [1] and in data set [8] was Active. In addition, in the data set on MDBK [2], the “glucosidase I inhibition (active/not active)” value was “inactive”. In data set [3], this compound yielded a CC50 at 72 h of 29.2 µM. Further, the Concentration giving inhibition in the data set on MDBK [5] came to 5 µM. The “activity call (active / not active)” value in the data set with MDBK [6] is “inactive”. Moreover, the fold change (FC) was 5.8 in the data set on MDBK [9] and 0.26 with MDBK [10]. For the same compound, the INH with MDBK [7] is 10 µM.
As for `OC[C@@H]1[C@@H](O)[C@H](O)[C@@H](O)CN1Cc1cn(CC23CC4CC(CC(C4)C2)C3)nn1`, the CC50 at 72 h in [3] was more than 250 µM. Moreover, the result in data set [4] was Active. For the same compound, the Concentration giving inhibition in the data set with MDBK [5] was determined as 100 µM. In addition, the outcome in [8] was inactive. The fold change (FC) in the data set on MDBK [9] turned out to be 3; in the data set on MDBK [10] it was 0.54. Besides, in the data set on MDBK [7], the INH amounted to 100 µM.
`OC[C@@H]1[C@@H](O)[C@H](O)[C@@H](O)CN1CCCCc1cn(CC23CC4CC(CC(C4)C2)C3)nn1` had a CC50 at 72 h in [3] of more than 250 µM. The outcome in data set [4] and in data set [11] was Active. Besides, the Concentration giving inhibition in the data set on MDBK [5] was determined as 50 µM. In addition, the outcome in data set [8] was inactive. The values for the fold change (FC) in the data set on MDBK [9] and in the data set with MDBK [10] were 5.2 and 1.44, respectively. In the data set with MDBK [7], the INH amounted to 100 µM.
`OC[C@@H]1[C@@H](O)[C@H](O)[C@@H](O)CN1CCCCn1cc(COCC23CC4CC(CC(C4)C2)C3)nn1`: the result in [1] and in [8] was Active. In addition, the “glucosidase I inhibition (active/not active)” value in the data set with MDBK [2] was “inactive”. The same compound returned a CC50 at 72 h in [3] of more than 250 µM. For the same compound, in the data set on MDBK [5], the Concentration giving inhibition turned out to be 100 µM. In addition, in the data set on MDBK [6], the “activity call (active / not active)” value is “inactive”. Also, the fold change (FC) worked out at 6 in the data set with MDBK [9] and 1.52 in the data set on MDBK [10]. Also, the INH in the data set on MDBK [7] worked out at 100 µM.
For `OC[C@@H]1[C@@H](O)[C@H](O)[C@@H](O)CN1CCCCCCn1cc(COCC23CC4CC(CC(C4)C2)C3)nn1`, the outcome in [1] was Active. Moreover, the “glucosidase I inhibition (active/not active)” value with MDBK [2] is “Active”. Further, in data set [3], the CC50 at 72 h was determined as 205 µM. Also, the Concentration giving inhibition in the data set with MDBK [5] came out at 10 µM. Also, in the data set on MDBK [6], the “activity call (active / not active)” value is “Active”. The fold change (FC) amounted to 8.3 in the data set with MDBK [9] and 11.4 in the data set with MDBK [10]. In the data set with MDBK [7], the INH was found to be 100 µM.
On to `OC[C@@H]1[C@@H](O)[C@H](O)[C@@H](O)CN1CCc1cn(CC23CC4CC(CC(C4)C2)C3)nn1`, for which the cytotoxic concentration (CC50) at 72 h in data set [3] was more than 250 µM. The result in data set [4] and in [11] was Active. Moreover, in the data set on MDBK [5], the Concentration giving inhibition worked out at 100 µM. In addition, in data set [8], the outcome was inactive. Moreover, the fold change (FC) with MDBK [9] was 5.1; in the data set with MDBK [10] it was 0.82. Besides, in the data set with MDBK [7], the INH turned out to be 100 µM.
